Reference: ChEMBL document CHEMBL1157027, “The identification of 8,9-dimethoxy-5-(2-aminoalkoxy-pyridin-3-yl)-benzo[c][2,7]naphthyridin-4-ylamines as potent inhibitors of 3-phosphoinositide-dependent kinase-1 (PDK-1)” (Eur J Med Chem, 2010)

Experiments:
[1] = target: T1, 3-phosphoinositide-dependent protein kinase 1 (Homo sapiens, UniProt O15530); test: Inhibition of human GST-tagged-PDK1 expressed in HEK293 cells; type: cell-based
T1 sequence (O15530 whole entry): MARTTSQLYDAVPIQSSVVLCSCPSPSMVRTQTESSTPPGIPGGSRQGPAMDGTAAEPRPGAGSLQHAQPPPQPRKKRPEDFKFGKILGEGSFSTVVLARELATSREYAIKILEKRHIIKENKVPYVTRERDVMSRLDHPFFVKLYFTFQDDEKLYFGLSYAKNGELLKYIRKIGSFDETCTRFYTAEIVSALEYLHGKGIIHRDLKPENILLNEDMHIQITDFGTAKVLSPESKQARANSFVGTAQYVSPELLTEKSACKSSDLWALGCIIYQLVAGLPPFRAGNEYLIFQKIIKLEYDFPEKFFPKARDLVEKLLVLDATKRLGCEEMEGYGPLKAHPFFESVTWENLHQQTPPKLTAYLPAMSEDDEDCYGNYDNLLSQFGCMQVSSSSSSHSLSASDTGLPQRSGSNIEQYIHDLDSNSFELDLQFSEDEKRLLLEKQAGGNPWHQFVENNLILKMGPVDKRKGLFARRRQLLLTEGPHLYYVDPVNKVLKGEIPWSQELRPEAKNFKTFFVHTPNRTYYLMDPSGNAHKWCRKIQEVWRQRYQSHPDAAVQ

[2] = target: Ribosomal protein S6 kinase beta-1 (Homo sapiens, UniProt P23443); test: Inhibition of p70S6K
[3] = target: RAC-alpha serine/threonine-protein kinase (Homo sapiens, UniProt P31749); test: Inhibition of AKT
[4] = Inhibition of PKA
How it was run: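 PKA activity was measured with the Z'-LYTE kinase assay, run per the manufacturer's protocol at 100 uM ATP. IC50 values are given in nM.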

Ribosomal protein S6 kinase beta-1, sequence (P23443 whole entry): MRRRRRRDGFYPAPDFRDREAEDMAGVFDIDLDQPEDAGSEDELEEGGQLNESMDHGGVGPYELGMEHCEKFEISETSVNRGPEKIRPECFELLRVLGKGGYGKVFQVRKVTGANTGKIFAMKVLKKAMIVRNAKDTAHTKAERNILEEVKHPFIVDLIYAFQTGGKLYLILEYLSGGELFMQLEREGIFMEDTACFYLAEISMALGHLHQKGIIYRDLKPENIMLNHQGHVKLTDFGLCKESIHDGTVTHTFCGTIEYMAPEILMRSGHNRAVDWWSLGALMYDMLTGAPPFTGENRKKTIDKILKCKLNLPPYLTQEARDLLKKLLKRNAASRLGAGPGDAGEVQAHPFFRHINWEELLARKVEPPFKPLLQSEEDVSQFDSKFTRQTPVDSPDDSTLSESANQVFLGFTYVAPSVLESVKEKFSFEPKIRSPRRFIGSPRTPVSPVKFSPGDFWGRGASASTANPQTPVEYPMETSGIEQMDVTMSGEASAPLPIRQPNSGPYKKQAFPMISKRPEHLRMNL
RAC-alpha serine/threonine-protein kinase, sequence (P31749 whole entry): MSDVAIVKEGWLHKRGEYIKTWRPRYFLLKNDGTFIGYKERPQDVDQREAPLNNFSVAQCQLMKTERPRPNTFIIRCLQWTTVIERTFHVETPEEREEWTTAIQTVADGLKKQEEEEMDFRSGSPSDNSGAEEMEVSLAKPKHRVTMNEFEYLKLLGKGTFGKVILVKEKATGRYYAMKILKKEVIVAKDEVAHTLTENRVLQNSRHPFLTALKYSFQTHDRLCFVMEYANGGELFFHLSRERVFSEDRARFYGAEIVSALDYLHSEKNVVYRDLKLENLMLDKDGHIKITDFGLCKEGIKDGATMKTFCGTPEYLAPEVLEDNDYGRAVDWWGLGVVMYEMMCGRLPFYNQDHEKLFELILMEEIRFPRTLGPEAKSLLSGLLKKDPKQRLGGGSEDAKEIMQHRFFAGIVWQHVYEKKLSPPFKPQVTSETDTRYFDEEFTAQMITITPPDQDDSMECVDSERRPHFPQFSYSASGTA

| SMILES | IC50 [1] [nM] | IC50 [2] [nM] | IC50 [3] [nM] | IC50 [4] [nM] |
| --- | --- | --- | --- | --- |
| CC[C@@H](N)COc1cncc(-c2cc3c(cnc4cc(OC)c(OC)cc43)c(N)n2)c1 | 3 | 72 | 318 | 45 |
| COc1cc2ncc3c(N)nc(-c4cncc(OC[C@@H](N)CC(C)C)c4)cc3c2cc1OC | 14 | 219 | 905 | 113 |
| COc1cc2ncc3c(N)nc(-c4cncc(OC[C@H](N)CC(C)C)c4)cc3c2cc1OC | 18 | 443 | 1390 | 385 |
| COc1cc2ncc3c(N)nc(-c4cncc(OCCN)c4)cc3c2cc1OC | – | 80 | 402 | 66 |
| COc1cc2ncc3c(N)nc(-c4cncc(OC[C@H](C)N)c4)cc3c2cc1OC | – | – | – | 123 |
| COc1cc2ncc3c(N)nc(-c4cncc(OC[C@H](N)Cc5cccc(C(F)(F)F)c5)c4)cc3c2cc1OC | – | – | – | 142 |
| COc1cc2ncc3c(N)nc(-c4cncc(OC[C@H](N)Cc5ccccc5)c4)cc3c2cc1OC | – | – | 259 | < 31 |
| COc1cc2ncc3c(N)nc(-c4cncc(OC[C@@H](N)Cc5c[nH]c6ccccc56)c4)cc3c2cc1OC | – | 77 | 302 | 54 |
| COc1cc2ncc3c(N)nc(-c4cncc(OC[C@@H](N)Cc5ccc(F)cc5)c4)cc3c2cc1OC | – | 21 | 183 | 32 |
| COc1cc2ncc3c(N)nc(-c4cncc(OC[C@H](N)Cc5ccc(F)cc5)c4)cc3c2cc1OC | – | – | 251 | 36 |
| COc1cc2ncc3c(N)nc(-c4cncc(OC[C@@H](N)Cc5ccccc5Cl)c4)cc3c2cc1OC | – | – | 793 | 79 |
| COc1cc2ncc3c(N)nc(-c4cncc(OC[C@@H](N)Cc5cccc(Cl)c5)c4)cc3c2cc1OC | – | – | 78 | 18 |
| COc1cc2ncc3c(N)nc(-c4cncc(OC[C@@H](N)Cc5ccccc5)c4)cc3c2cc1OC | – | 107 | 261 | 77 |
| COc1cc2ncc3c(N)nc(-c4cncc(OC[C@H](N)Cc5c[nH]c6ccccc56)c4)cc3c2cc1OC | – | – | 1320 | 120 |
| COc1cc2ncc3c(N)nc(-c4cncc(OC[C@@H](C)N)c4)cc3c2cc1OC | 3 | – | – | 86 |
| CC[C@H](N)COc1cncc(-c2cc3c(cnc4cc(OC)c(OC)cc43)c(N)n2)c1 | – | 216 | 422 | 59 |
| COc1cc2ncc3c(N)nc(-c4cncc(OC[C@@H](N)Cc5ccc(Cl)c(Cl)c5)c4)cc3c2cc1OC | – | – | – | 41 |
| COc1cc2ncc3c(N)nc(-c4cncc(OC[C@@H](N)Cc5ccncc5)c4)cc3c2cc1OC | 9 | 343 | 1750 | 138 |
| COc1cc2ncc3c(N)nc(-c4cncc(OC[C@@H](N)Cc5cccc(C(F)(F)F)c5)c4)cc3c2cc1OC | – | 182 | 209 | 68 |
